We go through 6 molecules from ChEMBL document CHEMBL4334554, “Structure-Guided Design of Substituted Biphenyl Butanoic Acid Derivatives as Neprilysin Inhibitors” (ACS Med Chem Lett, 2020).

In data set [1] the test system is Rattus norvegicus. Description: In vivo inhibition of NEP in Sprague-Dawley rat assessed as increase in PANP level at 30 mg/kg, po measured after 15 mins. The class given is functional, organism-based. A digest of the protocol:
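Conscious, chronically cannulated adult male Sprague–Dawley rats received an IV infusion of rat ANP to saturate natriuretic peptide clearance receptors, so ANP elimination relied mainly on NEP. The ethyl ester prodrug was then given orally at 30 mg/kg. Blood was drawn at baseline before dosing and at intervals up to 8 h, and plasma ANP was expressed as % baseline, with parallel PK.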

Data set [2] can be described thus: Clearance in dog plasma. The class given is ADME, cell-free, Canis lupus familiaris.
Data set [3] is described as follows: Volume of distribution at steady state in Sprague-Dawley rat at 1 mg/kg, iv measured upto 24 hrs by HPLC-MS/MS analysis. The note with it: in vivo, read-out: Vdss. The class given is ADME, organism-based.
A short description of data set [4]: Clearance in Sprague-Dawley rat at 1 mg/kg, iv measured upto 24 hrs by HPLC-MS/MS analysis. The class given is ADME, organism-based. Particulars: in vivo.
Data set [5] can be described thus: Apparent half life in monkey. The class given is ADME, Macaca mulatta. Particulars: rhesus monkey, in vivo; read-out: t1/2(app) (converted).
Data set [6] in a line: Apparent half life in dog. The class given is ADME, Canis lupus familiaris. The note with it: in vivo, read-out: t1/2(app) (converted).
Data set [7] in a line: Terminal half life in Sprague-Dawley rat at 1 mg/kg, iv measured upto 24 hrs by HPLC-MS/MS analysis. The class given is ADME, organism-based. Particulars: in vivo, read-out: beta t1/2 (converted).
The nature of data set [8]: AUC (0 to 7 hrs) in Sprague-Dawley rat at 1 mg/kg, iv measured upto 24 hrs by HPLC-MS/MS analysis. The note with it: in vivo. On the set-up: time < 7 hr, dose 1 mg/kg, route intravenous. The class given is ADME, organism-based.
Data set [9] in a line: Clearance in monkey plasma. The note with it: rhesus monkey. The class given is ADME, cell-free, Macaca mulatta.
For data set [10], the system named is Rattus norvegicus. The data set is described as follows: In vivo inhibition of NEP in po dosed Sprague-Dawley rat assessed as increase in PANP level measured up to 8 hrs. The class given is functional, organism-based. Summed up: (§1)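 ANP potentiation model in conscious, chronically cannulated adult male Sprague–Dawley rats. Rats received an IV infusion of rat ANP to saturate the clearance receptors, so that ANP was removed mainly by NEP. The ethyl ester prodrug was then dosed orally. Blood was sampled at baseline and at intervals up to 8 h. Plasma ANP was read as % baseline, alongside parent plasma levels.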

A short description of data set [11]: Prodrug activation in monkey. On the set-up: species or system Macaca mulatta. Particulars: rhesus monkey.
Data set [12] can be described thus: AUC (0 to 7 hrs) in Sprague-Dawley rat at 3 mg/kg, po measured upto 24 hrs by HPLC-MS/MS analysis. The class given is ADME, organism-based. On the set-up: time < 7 hr, dose 3 mg/kg, route oral. Particulars: in vivo.
A short description of data set [13]: Cmax in Sprague-Dawley rat at 3 mg/kg, po measured upto 24 hrs by HPLC-MS/MS analysis. The class given is ADME, organism-based. On the set-up: dose 3 mg/kg, route oral. Particulars: in vivo.
Data set [14] is described as follows: Oral bioavailability in Sprague-Dawley rat at 3 mg/kg measured upto 24 hrs by HPLC-MS/MS analysis. The class given is ADME, organism-based. Particulars: in vivo.
The nature of data set [15]: Prodrug activation in rat.
Data set [16] can be described thus: Prodrug activation in dog. Details: species or system Canis lupus familiaris.
Data set [17] can be described thus: Intrinsic clearance in human Hepatocyte assessed per million cells. The class given is ADME, cell-based. Particulars: hepatocytes, read-out: CLH.
Data set [18] can be described thus: Intrinsic clearance in rat Hepatocyte assessed per million cells. The class given is ADME, cell-based. Particulars: hepatocytes, read-out: CLH.
Data set [19] is described as follows: Stability in rat liver microsomes assessed as intrinsic clearance. The class given is ADME, Microsome. Particulars: read-out: CLH. (Liver microsomes are vesicles of endoplasmic reticulum, rich in cytochrome P450 enzymes.)
Data set [20] in a line: Volume of distribution in Sprague-Dawley rat at 1 mg/kg, iv. The class given is ADME, organism-based. The note with it: in vivo.
A short description of data set [21]: Oral bioavailability in Sprague-Dawley rat at 3 mg/kg. The class given is ADME, organism-based. Particulars: in vivo.
A short description of data set [22]: Plasma concentration in Sprague-Dawley rat at 30 mg/kg, po. Particulars: in vivo. The class given is ADME, organism-based. Summed up:
as §1

A short description of data set [23]: Half life in Sprague-Dawley rat at 1 mg/kg, iv. The class given is ADME, organism-based. Particulars: in vivo.
A short description of data set [24]: Stability in human liver microsomes assessed as intrinsic clearance. The class given is ADME, Microsome. The note with it: read-out: CLH.
Data set [25] can be described thus: Clearance in Sprague-Dawley rat at 1 mg/kg, iv. The class given is ADME, organism-based. Particulars: in vivo.

The structures appear in SMILES notation. Calls of active or inactive are those of the source. No cut-off for these calls is given here.

As for `CCOC(=O)[C@H](C)C[C@@H](Cc1ccc(-c2ccccc2)cc1)NC(=O)CCC(=O)O`, the inhibition result in the data set with Rattus norvegicus [1] was “Active”.

Usually clearance stands for a measure of how efficiently the substance is removed, as volume per time. What is called AUC(0-t) is the area under the concentration-time curve up to a stated or last time point. Consider `O=C(O)CCC(=O)N[C@@H](CC(=O)O)Cc1ccc(-c2cccc(Cl)c2)cc1`, for which the results for the clearance in data set [2], in [4] and in data set [9] were 29 mL/min/kg, 5 mL/min/kg and 3 mL/min/kg, respectively. Besides, in data set [3], the Vd is 0.1 L/kg. For the same molecule, the values for the half-life in [5], in data set [6] and in data set [7] were 4 h, 0.8 h and 0.8 h, respectively. This molecule also gave an AUC(0-t) at 7 h in data set [8] of 8.73 µM·h.

In general, Cmax refers to the maximum level reached in the sampled fluid or tissue. For orientation: bioavailability means dose-corrected exposure relative to a reference, in per cent. With `CCOC(=O)C[C@@H](Cc1ccc(-c2cccc(Cl)c2)cc1)NC(=O)CCC(=O)O`, the inhibition result in the data set on Rattus norvegicus [10] is “Dose-dependent effect”. Moreover, the Activity is listed as 69% in data set [11], 99% in [15] and 5% in [16]. In data set [12], this molecule had an AUC(0-t) at 7 h of 10.1 µM·h. This molecule registered a Cmax in data set [13] of 12.6 µM. This molecule came in with a bioavailability in data set [14] of 42%.

For the molecule `COc1ccc(Cl)cc1-c1ccc(C[C@H](CC(=O)O)NC(=O)CCC(=O)O)cc1`, in data set [3], the Vd worked out at 0.1 L/kg. The clearance in data set [4] turned out to be 5 mL/min/kg. Besides, in data set [7], the half-life was 1 h. In data set [8], this molecule gave an AUC(0-t) at 7 h of 8.1 µM·h.

Molecule `CCOC(=O)C[C@@H](Cc1ccc(-c2cc(Cl)ccc2OC)cc1)NC(=O)CCC(=O)O` registered an area under the curve AUC(0-t) at 7 h in data set [12] of 5.63 µM·h. In data set [13], the highest level (Cmax) was 5.38 µM. This molecule gave a bioavailability in data set [14] of 25%.

On to `O=C(O)CCC(=O)N[C@@H](CC(=O)O)Cc1ccc(-c2ccccc2)cc1`, for which the inhibition result in the data set on Rattus norvegicus [1] was “Active”. Moreover, the values for the hepatocyte CLint in data set [17] and in [18] were 0.68 µL/min/1e6 cells and 2.1 µL/min/1e6 cells, respectively. In addition, the microsomal CLint in data set [19] and in data set [24] was less than 3.42 µL/min/mg throughout. The Vd in data set [20] came to 0.2 L/kg. For the same molecule, in data set [21], the bioavailability was 66%. Further, the concentration in data set [22] was greater than 2 µM. In data set [23], this molecule gave a half-life of 2.5 h. In addition, in data set [25], the clearance was determined as 11 mL/min/kg.
